In PubChem BioAssay AID651740 (Broad Institute, 2012) one finds inhibition data, which are given here for 62 compounds.

Each structure is given as a SMILES string. Screen size: about 5,600 compounds; about 1,200 (21%) were called active. Another 3% or so got no clear call; they are omitted.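 How the source made its calls: active means mean inhibition above about 95%, with at least 55% of replicates also reaching it (limit read from the data); inconclusive means meets just one of the two conditions; inactive means meets neither condition.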 The list is a sample of the results.

The nature of this experiment: Trypanosoma cruzi growth blockers in host fibroblasts – NIH3T3 host cells, beta-gal parasites, cherry-pick, set 2, confirmation (AID 651740).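 Further: plate controls were neutral control median for no effect and positive control median for full effect.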 The settings on record: T. cruzi beta-gal in NIH3T3, GalScreen luminescence, 90 h; at 2.09 µM; hits give high values. In a few lines: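 Compound – single point, 100 nL in DMSO · Material – NIH/3T3 host cells with beta-gal T. cruzi Tulahuen C4 · Medium – DMEM plus 2% fetal bovine serum, 1% PSG · Technique – GalScreen lysis and luminescent beta-gal signal · Timing – ≥90 h co-culture with compound, 60 min detection reagent · Also added – 5000 trypomastigotes per well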
Broadly, the inhibition is the drop in the measured response relative to a control, in per cent. As for `C[C@H]1CCCCO[C@H](CN(C)Cc2ccccc2)[C@@H](C)CN([C@@H](C)CO)C(=O)c2cc(NC(=O)c3ccccc3)ccc2O1`, the inhibition is 68.2% (inactive).

`COc1ccc(S(=O)(=O)Nc2ccc3c(c2)C(=O)N([C@@H](C)CO)C[C@H](C)[C@H](CN(C)Cc2ccc(C(F)(F)F)cc2)O3)cc1`: the inhibition was 42.3% (inactive). On to `C[C@H](CO)N1C[C@H](C)[C@@H](CN(C)S(=O)(=O)c2ccccc2F)Oc2ncc(C#Cc3ccccc3F)cc2C1=O`, for which the inhibition was 93.7% (inactive).

With `CN(C)C(=O)c1ccc(-c2ccc([C@H]3[C@@H](CO)N4CCCCN(CC5CC5)C[C@H]34)cc2)cc1`, the inhibition is 60.8% (inactive). Regarding `C[C@@H](O)C#Cc1ccc([C@@H]2[C@H](CO)N3CCCCN(S(=O)(=O)c4ccccc4)C[C@@H]23)cc1`, the inhibition was 12% (inactive). As to `CC(C)CC#Cc1cnc2c(c1)C(=O)N([C@@H](C)CO)C[C@@H](C)[C@H](CN(C)C(=O)Cc1ccncc1)O2`, the inhibition is 29.7% (inactive). Regarding `O=C(c1cccc(F)c1)N1CCCCN2[C@H](CO)[C@H](c3ccc(-c4ccncc4)cc3)[C@H]2C1`, the inhibition was 82% (inactive). Consider `C[C@@H]1CCCCO[C@H](CN(C)C(=O)Nc2cccc3ccccc23)[C@H](C)CN([C@H](C)CO)C(=O)c2cc(NS(=O)(=O)c3cccs3)ccc2O1`, for which the inhibition was 52.6% (inactive). `COCC(=O)N(C)C[C@@H]1Oc2ncc(C#Cc3ccccc3OC)cc2C(=O)N([C@@H](C)CO)C[C@H]1C`: the inhibition was 99.4% (active). As to `Cc1ccc(S(=O)(=O)N(C)C[C@@H]2OCCCC[C@@H](C)Oc3ccc(NS(=O)(=O)c4ccc(F)cc4)cc3C(=O)N([C@H](C)CO)C[C@H]2C)cc1`, the inhibition was 76.8% (inactive). Regarding `C[C@H]1CN([C@@H](C)CO)C(=O)c2cc(C#CC3CCCCC3)cnc2O[C@H]1CN(C)S(=O)(=O)c1ccccc1`, the inhibition is 77% (inactive). `C[C@H](CO)N1C[C@H](C)[C@@H](CN(C)S(=O)(=O)c2ccccc2)Oc2ncc(C#Cc3ccccc3F)cc2C1=O`: the inhibition was 93% (inactive).

Regarding `C[C@H](CO)N1C[C@H](C)[C@@H](CN(C)Cc2ccc(-c3ccccc3)cc2)Oc2ccc(NC(=O)CCC(F)(F)F)cc2CC1=O`, the inhibition is 89.8% (inactive). Regarding `C[C@H]1CN([C@@H](C)CO)S(=O)(=O)c2ccc(C#CC3CCCC3)cc2O[C@@H]1CN(C)C(=O)c1cccc(F)c1`, the inhibition is 100% (active). Regarding `C[C@@H]1CN([C@H](C)CO)C(=O)c2cc(-c3cncnc3)cnc2O[C@H]1CN(C)C(=O)Nc1ccc2c(c1)OCO2`, the inhibition was -52% (inactive). As for `O=C(CN1CCOCC1)N1CCCCN2[C@H](CO)[C@H](c3ccc(-c4ccccc4)cc3)[C@@H]2C1`, the inhibition is 49.3% (inactive). `C[C@@H]1CCCCO[C@H](CN(C)Cc2ccccc2)[C@H](C)CN([C@H](C)CO)C(=O)c2cc(NS(=O)(=O)c3ccc(Cl)cc3)ccc2O1`: the inhibition is 107% (active). Take `C[C@@H]1CCCCO[C@@H](CN(C)S(=O)(=O)c2ccc(Cl)cc2)[C@H](C)CN([C@@H](C)CO)C(=O)c2cc(NC(=O)Cc3ccccc3)ccc2O1`: the inhibition was 80.6% (inactive). For the compound `Cc1ccc(-c2ccc([C@H]3[C@H](CO)N4CCCCN(Cc5cncnc5)C[C@@H]34)cc2)cc1`, the inhibition is 50.8% (inactive). As to `C[C@H]1CN([C@@H](C)CO)S(=O)(=O)c2ccc(C3=CCCC3)cc2O[C@@H]1CN(C)Cc1ccccc1`, the inhibition is 68% (inactive).

Regarding `C[C@H](CO)N1C[C@H](C)[C@H](CN(C)Cc2ccc(C(F)(F)F)cc2)Oc2ccc(NS(=O)(=O)c3ccc(Cl)cc3)cc2C1=O`, the inhibition is 74% (inactive). Turning to `C[C@H]1CN([C@@H](C)CO)S(=O)(=O)c2ccc(C#Cc3cccc(F)c3)cc2O[C@@H]1CN(C)S(=O)(=O)c1cn(C)cn1`, the inhibition is 24.7% (inactive). For the compound `COc1ccc(CN(C)C[C@H]2OCCCC[C@H](C)Oc3ccc(NC(=O)Nc4ccc5c(c4)OCO5)cc3C(=O)N([C@H](C)CO)C[C@@H]2C)cc1`, the inhibition is 83% (inactive). `CC(C)NC(=O)Nc1ccc2c(c1)C(=O)N([C@@H](C)CO)C[C@H](C)[C@H](CN(C)S(=O)(=O)c1ccc(Cl)cc1)OCCCC[C@H](C)O2`: the inhibition was 99.7% (active). To `C[C@@H]1CN([C@H](C)CO)C(=O)Cc2cc(NC(=O)c3ccncc3)ccc2O[C@H]1CN(C)Cc1ccc(-c2ccccc2)cc1` belongs 48.9% (inactive); to `CS(=O)(=O)N1[C@@H](C#N)[C@H](c2ccc(C#CC3CCCCC3)cc2)[C@@H]1CO`, 35.7% (inactive). Take `CC(=O)N1[C@H](CNC(=O)C2CC2)[C@@H](c2ccc(-c3cccc(F)c3)cc2)[C@@H]1CO`: the inhibition is -2.15% (inactive). Consider `COc1ccc(C#Cc2ccc([C@@H]3[C@@H](CO)N4CCCCN(C(=O)c5ccncc5)C[C@@H]34)cc2)cc1`, for which the inhibition was 30% (inactive). `O=C(Cc1ccccc1)N1CC[C@H]2[C@H](CO)Nc3ccc(-c4ccccc4F)cc3[C@H]21`: the inhibition was 64.2% (inactive). As for `C[C@H](CO)N1C[C@H](C)[C@H](CN(C)S(=O)(=O)c2cccc(F)c2)Oc2ncc(/C=C/c3ccccc3)cc2C1=O`, the inhibition is 46.4% (inactive). For the compound `Cc1cccc(-c2ccc([C@@H]3[C@H](CO)N4CCCCN(C(=O)c5ccc6c(c5)OCO6)C[C@@H]34)cc2)c1`, the inhibition is 66.9% (inactive). `COc1ccccc1-c1ccc2c(c1)O[C@H](CN(C)S(=O)(=O)c1ccc(C)cc1)[C@@H](C)CN([C@H](C)CO)S2(=O)=O`: the inhibition is 91.3% (inactive). `CC(=O)N(C)C[C@@H]1[C@@H](c2ccc(-c3ccccc3F)cc2)[C@@H](CO)N1C(C)=O`: the inhibition is 26.5% (inactive). Regarding `CCCC#Cc1ccc([C@@H]2[C@@H](C#N)N(C(=O)C3CCCC3)[C@@H]2CO)cc1`, the inhibition was 73.2% (inactive). For `COc1ccc(S(=O)(=O)Nc2ccc3c(c2)C(=O)N([C@H](C)CO)C[C@@H](C)[C@@H](CN(C)CC2CCCCC2)OCCCC[C@@H](C)O3)cc1`, the inhibition is 105% (active). Regarding `COc1cccc(S(=O)(=O)N2CCCCN3[C@H](CO)[C@H](c4ccc(-c5ccncc5)cc4)[C@H]3C2)c1`, the inhibition was 100% (active). To `C[C@@H]1CN([C@H](C)CO)S(=O)(=O)c2ccc(C#CCC3CCCC3)cc2O[C@H]1CN(C)C(=O)CC1CC1` belongs 106% (active); to `C[C@H](CO)N1C[C@H](C)[C@@H](CN(C)Cc2ccc(C(=O)Nc3ccccc3N)cc2)Oc2c(NC(=O)c3ccc(-c4nccs4)cc3)cccc2C1=O`, 60.5% (inactive).

In the case of `C/C=C/c1ccc([C@H]2[C@H]3CN(S(=O)(=O)c4ccccc4)CCCCN3[C@H]2CO)cc1`, the inhibition was 40.8% (inactive). Regarding `C[C@@H]1CCCCO[C@H](CN(C)Cc2ccccc2)[C@@H](C)CN([C@@H](C)CO)C(=O)c2cc(NC(=O)Nc3ccc(F)cc3)ccc2O1`, the inhibition is 103% (active).

Take `COc1cccc(S(=O)(=O)N2CCCCN3[C@H](C2)[C@H](c2ccc(C#CC(C)C)cc2)[C@@H]3CO)c1`: the inhibition was 103% (active). As for `C[C@H](O)C#Cc1ccc([C@@H]2[C@H]3CN(S(=O)(=O)c4ccccc4)CCCCN3[C@H]2CO)cc1`, the inhibition was -19.2% (inactive). As to `CC(=O)NC[C@@H]1[C@@H](c2ccc(-c3ccccc3F)cc2)[C@@H](CO)N1C(=O)C1CC1`, the inhibition was 14.2% (inactive). In the case of `C[C@@H]1CCCCO[C@H](CN(C)S(=O)(=O)c2ccc(Cl)cc2)[C@H](C)CN([C@@H](C)CO)C(=O)c2cc(NS(=O)(=O)c3cccs3)ccc2O1`, the inhibition was 79.2% (inactive).

Take `C[C@@H]1CCCCO[C@@H](CN(C)Cc2ccc3c(c2)OCO3)[C@@H](C)CN([C@@H](C)CO)C(=O)c2cc(NC(=O)Nc3ccccc3)ccc2O1`: the inhibition was 84.4% (inactive). As to `COCC(=O)N1[C@H](CO)[C@@H](c2ccc(C#Cc3ccccc3F)cc2)[C@@H]1C#N`, the inhibition was 72.9% (inactive).

Consider `Cc1ccc(S(=O)(=O)Nc2ccc3c(c2)C(=O)N([C@@H](C)CO)C[C@@H](C)[C@H](CN(C)C(=O)Nc2cccc4ccccc24)OCCCC[C@H](C)O3)cc1`, for which the inhibition is 66.1% (inactive). `O=C(Nc1ccc(-c2ccccc2)cc1)[C@H]1[C@H](CO)[C@H]2Cn3c(cccc3=O)[C@H]2N1CC1CC1`: the inhibition was 33.8% (inactive).

On to `O=C(Nc1ccc2c(c1)[C@@H]1C[C@H](CC(=O)N3CCOCC3)O[C@@H](CO)[C@@H]1O2)c1ccc2c(c1)OCO2`, for which the inhibition was 6.38% (inactive). Turning to `O=C(c1cccc(F)c1)N1CC[C@@H]2[C@@H](CO)Nc3ccc(C#Cc4cccc(F)c4)cc3[C@@H]21`, the inhibition is 106% (active). Take `Cc1ccc(-c2cnc3c(c2)C(=O)N([C@@H](C)CO)C[C@@H](C)[C@H](CN(C)Cc2ccccc2F)O3)cc1`: the inhibition was 72.1% (inactive). Turning to `Cc1ccc(S(=O)(=O)Nc2ccc3c(c2)C(=O)N([C@H](C)CO)C[C@H](C)[C@H](CN(C)C(=O)Nc2ccc(F)cc2)OCCCC[C@H](C)O3)cc1`, the inhibition is 71.2% (inactive). Consider `COc1ccc(-c2ccc([C@H]3[C@H]4CN(C(=O)c5ccc6c(c5)OCO6)CCCCN4[C@H]3CO)cc2)cc1`, for which the inhibition is 50.5% (inactive). Take `CCCC#Cc1ccc([C@H]2[C@H](CO)N3CCCCN(C(=O)c4ccc5c(c4)OCO5)C[C@@H]23)cc1`: the inhibition was 42.1% (inactive).

Consider `C[C@@H]1CN([C@H](C)CO)C(=O)CCCn2nncc2CO[C@@H]1CN(C)Cc1ccc(C(=O)Nc2ccccc2N)cc1`, for which the inhibition was 59.4% (inactive). With `C[C@@H]1CN([C@@H](C)CO)S(=O)(=O)c2ccc(C#Cc3ccc(F)cc3)cc2O[C@H]1CN(C)C(=O)NC1CCCC1`, the inhibition was 81.2% (inactive). For the compound `C[C@H](CO)N1C[C@H](C)[C@@H](CN(C)C(=O)C2CCCCC2)Oc2cc(-c3ccccc3)ccc2S1(=O)=O`, the inhibition was 68.2% (inactive).

For the compound `C[C@H]1CN([C@@H](C)CO)C(=O)c2ccccc2-c2ccccc2CO[C@@H]1CN(C)S(=O)(=O)c1ccc(C(F)(F)F)cc1`, the inhibition was 71.5% (inactive).

As to `OC[C@@H]1[C@H](c2ccc(C#CC3(O)CCCC3)cc2)[C@H]2CN(Cc3cncnc3)CCCCN12`, the inhibition was 79.8% (inactive). Turning to `CNC[C@H]1OCCCC[C@H](C)Oc2ccc(NC(=O)Nc3c(C)noc3C)cc2C(=O)N([C@H](C)CO)C[C@H]1C`, the inhibition is 2.68% (inactive). In the case of `CC(C)(C)[S@@](=O)N1Cc2cc(C(=O)NCc3ccc4c(c3)OCO4)nc(-c3cccc(-c4ccccc4)c3)c2[C@H]1CCO` it was 91.6% (inactive); in that of `CC(C)C#Cc1ccc2c(c1)O[C@H](CN(C)Cc1ccccc1)[C@H](C)CN([C@@H](C)CO)S2(=O)=O`, 105% (active).
